Laboratory results from paper PMC6433393 (Journal of chromatography. B, Analytical technologies in …, 2012).

What was measured:
[1] = Stability of MX in human whole blood kept in ice bath before centrifugation; format: in vitro ADME
In short: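 From one patient, five 2-ml lithium-heparin blood tubes were drawn 70 min after infusion and kept in an ice bath. They were centrifuged 0, 30, 60, 90 and 120 min after drawing (1500 × g, 4 °C, 5 min). Plasma was analysed later by the derivatisation LC-MS/MS method, and the mean, SD and %CV were calculated.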

[2] = Stability of MX in human plasma QCs; format: in vitro ADME; details: for recoveries of QC samples: three concentrations (3.50, 45.0 and 450 ng/ml)
In short: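 Plasma QCs were prepared in pooled human plasma with 10% 0.100 N HCl and held on the bench (23 °C), in the autosampler (15 °C), through freeze-thaw cycles (−70 to 23 °C) or at −70 °C. Samples were derivatised with 4-(N,N-diethylamino)benzaldehyde (70 °C, 1 h), extracted into MTBE and run by MRM LC-MS/MS. The mean MX/MX-d3 peak-area ratio (n = 6) relative to freshly prepared QCs is given as percent recovery.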

[3] = Stability of MX stock solution; format: physicochemical; details: for Recovery ± SD (n = 6): Stock solution 2.00 mg/ml
In short: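 The 2.00 mg/ml stock was stored at 4 °C or at 23 °C, then serially diluted to 45.0 ng/ml in 1% formic acid. It was derivatised with IS and analysed by MRM LC-MS/MS. Six parallel measurements gave the mean analyte/IS peak-area ratio, expressed as percent recovery against freshly prepared stock.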

[4] = Phase I clinical trial pharmacokinetic study of MX; format: in vivo, human; details: for Measured [MX] First analysis / Measured [MX] Re-analysis after 9 months: patient plasma; for Measured [MX] Re-analysis after 9 months: after 9-month storage at −70 °C
In short: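 Heparinised blood was iced, spun (1500 × g, 4 °C, 5 min), and plasma stored at −70 °C. Plasma was derivatised and assayed by LC-MS/MS against a calibration curve. Infusion data were fitted one-compartment; 1-h data were analysed by NCA.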

[5] = clinical trials, TMZ dosing regimen 150 mg/m^2/day; cited from earlier work
[6] = patients, 1-h iv infusion, 20 patients (46 cycles), with oral TMZ

CON [MX, Methoxyamine]
changes in MX concentration in human whole blood ([1]; over a period of 2 hours, samples kept in an ice bath): no significant changes
measured MX concentration, mean value ([1]; patient blood, ice bath, centrifuged 0-120 min after drawing, SD 0.1 ng/ml): 10.5 ng/mL
Recovery ± SD (n = 6) ([2]; High QC 450 ng/ml plasma, Autosampler 15 °C, 3 days): 96.9 ±3%
Recovery ± SD (n = 6) ([2]; High QC 450 ng/ml plasma, Bench-top 23 °C, 18 hours): 95.7 ± 2%
Recovery ± SD (n = 6) ([2]; High QC 450 ng/ml plasma, Deep freezer (Long-term) −70 °C, 5 months): 103 ± 2%
Recovery ± SD (n = 6) ([2]; High QC 450 ng/ml plasma, Freeze & thaw −70 to 23 °C, 3 cycles): 96.2 ± 2%
Recovery ± SD (n = 6) ([2]; Low QC 3.50 ng/ml plasma, Autosampler 15 °C, 3 days): 90.7 ±6%
Recovery ± SD (n = 6) ([2]; Low QC 3.50 ng/ml plasma, Bench-top 23 °C, 18 hours): 89.4 ± 4%
Recovery ± SD (n = 6) ([2]; Low QC 3.50 ng/ml plasma, Deep freezer (Long-term) −70 °C, 5 months): 95.7 ±3%
Recovery ± SD (n = 6) ([2]; Low QC 3.50 ng/ml plasma, Freeze & thaw −70 to 23 °C, 3 cycles): 96.6 ± 2%
Recovery ± SD (n = 6) ([2]; Mid QC 45.0 ng/ml plasma, Autosampler 15 °C, 3 days): 94.5 ± 5%
Recovery ± SD (n = 6) ([2]; Mid QC 45.0 ng/ml plasma, Bench-top 23 °C, 18 hours): 94.5 ± 4%
Recovery ± SD (n = 6) ([2]; Mid QC 45.0 ng/ml plasma, Deep freezer (Long-term) −70 °C, 5 months): 101 ± 2%
Recovery ± SD (n = 6) ([2]; Mid QC 45.0 ng/ml plasma, Freeze & thaw −70 to 23 °C, 3 cycles): 94.4 ± 2%
recoveries of QC samples ([2]; autosampler (15 °C)): 90.7–96.9%
recoveries of QC samples ([2]; bench top): 89.4–95.7%
recoveries of QC samples ([2]; long-term storage (5 months)): 95.7–103%
recoveries of QC samples ([2]; three freeze-and-thaw cycles (−70 to 23 °C)): 94.4–96.6%
Recovery ± SD (n = 6) ([3]; Bench-top 23 °C, 18 hours): 98.4 ± 6%
Recovery ± SD (n = 6) ([3]; Refrigerator 4 °C, 5 months): 96.4 ± 7%
recoveries of stock solutions ([3]; refrigerator (4 °C) and bench top (23 °C)): 96.4–98.4%
Measured [MX] First analysis ([4]; sampling 0.250 h): 5.36 ng/mL
Measured [MX] Re-analysis after 9 months ([4]; sampling 0.250 h): 5.69 ng/mL
Measured [MX] First analysis ([4]; sampling 0.500 h): 8.95 ng/mL
Measured [MX] Re-analysis after 9 months ([4]; sampling 0.500 h): 10.2 ng/mL
Measured [MX] First analysis ([4]; sampling 0.750 h): 16.2 ng/mL
Measured [MX] Re-analysis after 9 months ([4]; sampling 0.750 h): 18.2 ng/mL
Measured [MX] First analysis ([4]; sampling 0.983 h): 20.5 ng/mL
Measured [MX] Re-analysis after 9 months ([4]; sampling 0.983 h): 22.1 ng/mL
Measured [MX] First analysis ([4]; sampling 1.17 h): 25 ng/mL
Measured [MX] Re-analysis after 9 months ([4]; sampling 1.17 h): 27.1 ng/mL
Measured [MX] First analysis ([4]; sampling 2.00 h): 24.2 ng/mL
Measured [MX] Re-analysis after 9 months ([4]; sampling 2.00 h): 24.3 ng/mL
Measured [MX] First analysis ([4]; sampling 4.00 h): 18.3 ng/mL
Measured [MX] Re-analysis after 9 months ([4]; sampling 4.00 h): 20 ng/mL
Measured [MX] First analysis ([4]; sampling 6.00 h): 19 ng/mL
Measured [MX] Re-analysis after 9 months ([4]; sampling 6.00 h): 19.5 ng/mL
Measured [MX] First analysis ([4]; sampling 8.00 h): 18.9 ng/mL
Measured [MX] Re-analysis after 9 months ([4]; sampling 8.00 h): 17.5 ng/mL
Measured [MX] First analysis ([4]; sampling 12.0 h): 15.6 ng/mL
Measured [MX] Re-analysis after 9 months ([4]; sampling 12.0 h): 16.2 ng/mL
Measured [MX] First analysis ([4]; sampling 24.0 h): 13.3 ng/mL
Measured [MX] Re-analysis after 9 months ([4]; sampling 24.0 h): 13.2 ng/mL
Measured [MX] First analysis ([4]; sampling 48.0 h): 9.46 ng/mL
Measured [MX] Re-analysis after 9 months ([4]; sampling 48.0 h): 10 ng/mL
Measured [MX] First analysis ([4]; sampling 72.0 h): 6.56 ng/mL
Measured [MX] Re-analysis after 9 months ([4]; sampling 72.0 h): 6.46 ng/mL
Measured [MX] First analysis ([4]; sampling 96.0 h): 4.46 ng/mL
Measured [MX] Re-analysis after 9 months ([4]; sampling 96.0 h): 4.76 ng/mL
Measured [MX] First analysis ([4]; sampling 120 h): 3.55 ng/mL
Measured [MX] Re-analysis after 9 months ([4]; sampling 120 h): 3.69 ng/mL
Measured [MX] First analysis ([4]; sampling 168 h): 2.11 ng/mL
Measured [MX] Re-analysis after 9 months ([4]; sampling 168 h): 2.29 ng/mL
Measured [MX] First analysis ([4]; sampling 192 h): 1.55 ng/mL
Measured [MX] Re-analysis after 9 months ([4]; sampling 192 h): 1.76 ng/mL
Measured [MX] First analysis ([4]; sampling 216 h): 1.22 ng/mL
Measured [MX] Re-analysis after 9 months ([4]; sampling 216 h): 1.39 ng/mL
mean Cmax [4, 6]: 14.98 ng/mL
mean t1/2 [4, 6]: 54.21 h

Cn1nnc2c(C(N)=O)ncn2c1=O [TMZ, Temozolomide]
maximum concentrations (Cmax) in human plasma [5]: below 10 μg/ml
